# An excerpt weighted towards active compounds, which were near 3% of everything screened.
# Exocytosis inh = blocks lytic granule exocytosis; 360,000 tested, 0.66% active; inhibition, % at 10 µM; TALL-104 LAMP-1 surface exposure, flow cytometry; cells stimulated with thapsigargin and PMA;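 active means inhibition above about 55%, limit read from the data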
# MIN6 prolif = induces beta-cell replication in MIN6 cells. MIN6 cells proliferation, ATPlite luminescence, 48 h; cells starved in 0.2% serum; 100% = growth in 10% serum. 330,000 tested, 0.29% active. proliferation, % at 10 µM;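 active means compounds whose signal lies at least 3.5 SD above the mean of all wells on their plate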;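 further: 0% = DMSO-treated cells in low-serum medium and 100% = 10% serum control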
# MPTP inh = permeability transition pore inhibition; isolated mouse mitochondria, Ca2+ swelling absorbance, 30 min; 360,000 tested, 1.4% active; inhibition, % at 10 µM; AID 602449;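 active means inhibition of 50% or more, scaled per plate between neutral and stimulator controls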;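 further: 0% = DMSO wells given calcium and 100% = 1 mM EGTA wells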
# Apaf-1 inh = inhibitors of human Apaf-1 apoptosome; O14727; reconstituted apoptosome caspase-3 activity, DEVD-Rh110 fluorescence; inhibition, % at 20 µM; 330,000 tested, 0.71% active; active means inhibition of at least 40% at 20 µM;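 further: plate controls were DMSO wells for no effect and DEVD-CHO caspase inhibitor wells for full effect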
#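 System: reconstituted apoptosome with Apaf-1, cytochrome c, caspase-9, procaspase-3, dATP; Signal: Rh110 fluorescence intensity; Schedule: 30 min compound preincubation, 50 min activation, room temperature; Reagent: cytochrome c trigger plus (Z-DEVD)2-Rh110 caspase-3 substrate.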
# UBC13 inh = blocks human UBC13 polyubiquitin chain formation. TR-FRET. inhibition, % at 20 µM. 330,000 tested, 0.47% active; in the data active means inhibition above about 45%, passing the limit was not always enough
# Target sequence (P61088 whole entry, looked up): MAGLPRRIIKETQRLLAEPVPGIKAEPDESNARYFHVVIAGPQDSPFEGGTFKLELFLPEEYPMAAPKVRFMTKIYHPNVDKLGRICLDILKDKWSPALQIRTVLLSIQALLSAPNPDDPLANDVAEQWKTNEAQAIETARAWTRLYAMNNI
# iPSC survival up = increases survival of single human iPS cells; hiPSC single-cell survival, ATPlite luminescence; 100% = ROCK inhibitor wells, 0% = DMSO; AID 602274; 360,000 tested, 0.044% active; survival enhancement, % at 20 µM; in the data active means survival enhancement above about 18%;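 further: cells exposed to compounds for 16 hours before the ATP read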
# Exocytosis CP01 = blocks lytic granule exocytosis; shares compounds with Exocytosis inh; TALL-104 cells, LAMP-1 externalization, flow cytometry; stimulated with PMA plus thapsigargin; inhibition, % at 10 µM; 1,500 tested, 11% active; in the data active means inhibition above about 60%;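 further: 0% = stimulated vehicle wells and 100% = unstimulated wells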
# * marks the source's active call; other numbers are inactive results; / = no result given.
SMILES,Exocytosis inh,MIN6 prolif,MPTP inh,Apaf-1 inh,UBC13 inh,iPSC survival up,Exocytosis CP01
COC(=O)c1cccc(NC(=O)NC(=O)c2ccccc2Cl)c1,-4,-5,1,6,-5,0,/
C=CCn1c(C)nnc1SCC(=O)Nc1oc(C)c2c(C)n[nH]c(=O)c12,80*,3,0,2,-5,0,-12
COc1ccc(C(=O)/C=C2\C(=O)Nc3ccc(Br)cc32)cc1,82*,/,0,/,/,-2,40
CCOC(=O)c1c(C)n(C)c2ccc(OCC(O)CNC(CC)CO)cc12 (stereo not drawn),-3,-1,-4,1,10,-4,/
Nc1sccc1C(=O)c1ccc(Cl)cc1,82*,/,1,/,/,1,-3
Cc1ccc(NC(=O)C2=CC=CN3CCS(=O)(=O)N=C23)cc1,-4,-1,-1,-6,4,0,/
C[C@H](CO)N1C[C@H](C)[C@@H](CN(C)S(C)(=O)=O)Oc2c(NC(=O)Nc3ccc(C(F)(F)F)cc3)cccc2C1=O,-3,-5,1,17,-9,-1,/
COc1ccc(CCNC(=O)c2cc3c(=O)n4cccc(C)c4nc3n(CC3CCCO3)c2=N)cc1 (stereo not drawn),62*,-4,-1,12,0,0,-4
COc1ccc(-c2nc(-c3ccccc3)c(-c3cc([N+](=O)[O-])ccc3C)[nH]2)cc1OC,-6,-4,0,11,-5,-1,/
Cc1ccc(S(=O)(=O)N(C)C)cc1NC(=S)NCCCn1ccnc1,-1,1,-1,-5,12,-2,/
C/C=C/c1ccc(OCCOCCNCc2ccccc2)c(OC)c1,70*,-3,1,15,16,-1,-5
Cc1cccc(C)c1OCC(O)CN(Cc1ccccc1O)C1CCCCC1 (stereo not drawn),57*,-6,0,19,-2,-1,-4
O=C(c1cc(COc2cccc3cccnc23)on1)N1CCC[C@H]1CO,-13,/,0,/,/,3,/
O=C1Nc2ccccc2-c2nnnn2C1N1CCCC1 (stereo not drawn),-7,/,4,/,/,/,/
COc1ccccc1NC(=O)C12CC3CC(C1)CC(c1ccc(C)cc1)(C3)C2,2,-5,3,12,-5,0,/
O=C(C1=C[C@@H](c2coc3ccccc3c2=O)C[C@@H](OCCCCO)O1)N1CCOCC1,66*,-3,-1,-6,5,1,-14
Cc1cc(C)c(S(=O)(=O)NCCc2ccncc2)c(C)c1,-3,0,0,4,1,0,/
C[C@H](CO)N1C[C@H](C)[C@@H](CN(C)C(=O)Nc2ccccc2)Oc2ccc(NC(=O)Cc3ccccc3)cc2C1=O,4,2,-1,7,16,-1,/
COc1ccc(OC)c(C2CC(=O)N3CN(c4ccc(C)c(Cl)c4)CSC3=C2C#N)c1 (stereo not drawn),14,3,0,15,-5,2,/
C[C@H]1CNC(=O)c2c(C(=O)N3CCN(C(=O)OC(C)(C)C)CC3)ncn21,4,/,0,/,/,1,/
C[C@@H]1CN([C@H](C)CO)C(=O)c2c(c3ccccc3n2C)-c2ccccc2CO[C@H]1CN(C)Cc1ccc(Oc2ccccc2)cc1,56*,/,-2,/,/,1,8
COc1ccc(CCN2CCCC(CN(C)Cc3cccc(OC)c3)C2)cc1 (stereo not drawn),56*,-1,0,10,4,-1,-14
OC(CNCc1ccco1)Cn1c2ccc(Br)cc2c2cc(Br)ccc21 (stereo not drawn),78*,-5,10,31,29,0,-9
O=C(Nc1nc(-c2ccco2)cs1)c1ccccc1,71*,-4,0,15,-6,-4,-12
COc1cc(OC)cc(C(=O)NCCNc2nc3cc(C)cc(C)c3cc2C#N)c1,61*,-3,0,2,15,1,-10
SMILES,Exocytosis inh,MIN6 prolif,MPTP inh,Apaf-1 inh,UBC13 inh,iPSC survival up,Exocytosis CP01
CC(C)NC(=O)C1(C)CCN1C(=O)c1ccc2c(c1)OCO2 (stereo not drawn),1,/,-1,/,/,0,/
O=C(CSc1nc(C2CC2)nc2ccccc12)Nc1ccccc1,78*,0,0,0,0,0,-4
COc1ccc(NC(=O)CN2c3cccc4cccc(c34)S2(=O)=O)cc1,-2,-3,-9,6,0,4,/
O=C(CSc1nc2ccccc2s1)N1c2ccccc2Sc2ccccc21,62*,-4,0,14,-3,0,2
Cc1c(C)n(-c2ccccc2)c2ncnc(NCCN(C)C)c12,65*,3,0,0,3,0,-10
CCc1ccc(NC(=O)CCC(=O)Nc2nnc(C(F)(F)F)s2)cc1,-2,2,-1,-13,1,0,/
CCN(CC)CCNc1ncnc2c1sc1nc(N3CCCC3)c3c(c12)CC(C)(C)OC3,56*,-6,35,8,20,-1,1
COc1ccc(CC(=O)N2CCN(C(=O)Cc3ccc(OC)cc3)CC2)cc1,0,0,-4,-6,0,1,/
COCCCNC(=O)CN(Cc1ccccc1)S(=O)(=O)c1ccccc1,2,-2,0,3,1,-1,/
CC(C)(C)NC(=O)C(OC(=O)c1cccs1)c1ccc(F)cc1 (stereo not drawn),66*,1,1,-1,8,2,-4
CN(C)S(=O)(=O)c1cccc(NC(=O)c2cccc(S(=O)(=O)N3CCc4ccccc43)c2)c1,3,-3,3,0,-6,0,/
COc1cc(CN2CCC(n3nccc3NC(=O)c3ccccc3OC)CC2)ccc1F,0,-1,2,13,-1,0,/
CCn1ccnc1C(O)(c1ccccc1)c1ccccc1,-7,0,-1,-7,8,0,/
O=C(NCc1ccc2c(c1)OCO2)Nc1cccc(Cl)c1,30,-1,5,-45,2,0,/
COc1ccc(C(=O)Nc2cc3c4c(c2)CC(=O)N4CCC3)cc1,24,-2,0,2,0,1,/
CCn1nc(C)cc1C(=O)NC1CCCc2c1cnn2-c1ccc(C)c(C)c1 (stereo not drawn),60*,-4,2,4,-3,0,-12
CCOC(=O)Nc1ccc2c(c1)N(C(=O)CCN(CC)CC)c1ccccc1S2=O (stereo not drawn),73*,-6,-2,4,-2,-1,-8
COc1ccc(NC(=S)Nc2ccc(S(=O)(=O)N3CCCCC3)cc2)cc1,-1,/,27,/,/,-1,/
CCC(=O)Nc1ccc2c(c1)nc(CCN1CCC(C)CC1)n2C,2,-1,-1,-4,2,0,/
